Here are results for 25 molecules from ChEMBL document CHEMBL1125535, “Benzothiazole hydroxy ureas as inhibitors of 5-lipoxygenase: use of the hydroxyurea moiety as a replacement for hydroxamic acid” (J Med Chem, 1992).

Assay [1] addresses T1, Polyunsaturated fatty acid 5-lipoxygenase (Homo sapiens, UniProt P09917).
T1 sequence (P09917 whole entry): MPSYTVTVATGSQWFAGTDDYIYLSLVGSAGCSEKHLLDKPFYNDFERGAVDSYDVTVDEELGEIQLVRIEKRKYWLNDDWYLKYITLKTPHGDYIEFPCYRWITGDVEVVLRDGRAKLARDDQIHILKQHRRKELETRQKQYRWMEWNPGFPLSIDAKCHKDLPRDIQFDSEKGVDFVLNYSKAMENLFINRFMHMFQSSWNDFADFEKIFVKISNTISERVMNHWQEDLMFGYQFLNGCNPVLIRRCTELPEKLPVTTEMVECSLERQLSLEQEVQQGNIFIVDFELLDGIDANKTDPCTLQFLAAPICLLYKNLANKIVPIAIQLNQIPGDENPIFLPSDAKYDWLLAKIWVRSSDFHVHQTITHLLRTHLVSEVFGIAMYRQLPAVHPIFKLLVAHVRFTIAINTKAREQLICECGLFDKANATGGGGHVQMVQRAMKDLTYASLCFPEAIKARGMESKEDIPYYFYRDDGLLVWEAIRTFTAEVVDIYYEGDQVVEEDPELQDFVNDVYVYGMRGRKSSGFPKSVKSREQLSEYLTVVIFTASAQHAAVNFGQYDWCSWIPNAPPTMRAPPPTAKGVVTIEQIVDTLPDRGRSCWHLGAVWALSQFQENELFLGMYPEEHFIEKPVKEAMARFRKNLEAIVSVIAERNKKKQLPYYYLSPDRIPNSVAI
In words: In vitro inhibition of ionophore stimulated LTB4 release from human peripheral blood leukocytes. The class given is functional. The procedure, abridged: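 Leukocytes from pooled human venous blood were isolated by plasmagel sedimentation and erythrocyte lysis, then set to 1×10^6 cells/mL in modified Eagle MEM. Cells were preincubated 5 min at 37 °C with DMSO vehicle or compound, then stimulated 5 min at 37 °C with A23187 (5 µL of 0.1 mM). Reaction stopped on ice with cold Ca-free PBS; supernatant LTB4 measured by [3H]RIA.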

In assay [2] the test system is Mus musculus. In words: In vivo 5-Lipoxygenase inhibitory activity by using mouse zymosan peritonitis model; inactive. Format: functional, organism-based. Put shortly: (§1)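 CD-1 mice (18–25 g) received compound orally in 0.5% methyl cellulose, then 3 mg zymosan-A in 0.5 mL 0.9% saline ip 1 h later. Samples were held on ice ≥30 min and spun at 28000g for 15 min at 4 °C. Supernatants were dried under nitrogen and stored at −70 °C. LTC4 measured by [3H]RIA on a 1:20 dilution.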

In assay [3] the target is T1, Polyunsaturated fatty acid 5-lipoxygenase. In words: In vitro effective concentration required to inhibit ionophore stimulated-human peripheral blood leukocytes; inactive. The class given is functional.
Assay [4] concerns Mus musculus. In words: In vivo 5-Lipoxygenase inhibitory activity by using mouse zymosan peritonitis model. The class given is functional, organism-based. The procedure, abridged: as §1

In the case of `CC(C)c1ccc2nc(SCCNC(=O)N(C)O)sc2c1`, the EC50 was 160 nM in assay [1] and “Not Active” in the assay with Mus musculus [2].

Turning to `CN(O)C(=O)CCSc1nc2ccccc2s1`, the EC50 in assay [1] was 39 nM.

For the molecule `O=C(NO)NCCSc1nc2cc(Cl)ccc2s1`, the EC50 in assay [1] was 24500 nM; with Mus musculus [2], “Not Active”.

Consider `CN(O)C(=O)CSc1nc2ccccc2s1`, for which, in assay [1], the EC50 was 70 nM.

Consider `CC(C)N(O)C(=O)NCCCSc1nc2ccccc2s1`, for which the EC50 was 70 nM in assay [1] and “Not Active” with Mus musculus [2].

Regarding `CNC(=O)NCCSc1nc2ccccc2s1`, the EC50 entry (in assay [3]; with Mus musculus [2]) was “Not Active” each time.

`CNC(=O)CCSc1nc2ccccc2s1`: the EC50 entry in assay [3] was “Not Active”.

The molecule `CN(O)C(=O)/C=C/Sc1nc2ccccc2s1` displayed an EC50 in assay [1] of 130 nM.

Regarding `CCOc1ccc2nc(SCCNC(=O)N(O)C(C)C)sc2c1`, the results for the EC50 (in assay [1]; in the assay with Mus musculus [2]) were 390 nM and “Not Active”, respectively.

With `CON(C)C(=O)NCCSc1nc2ccccc2s1`, the EC50 entry (in assay [3]; in the assay on Mus musculus [2]) was “Not Active” in each case.

With `CONC(=O)NCCSc1nc2ccccc2s1`, the EC50 result (in assay [3]; in the assay on Mus musculus [2]) was “Not Active” throughout.

Take `CN(O)C(=O)NCSc1nc2ccccc2s1`: the values for the EC50 (in assay [1]; with Mus musculus [4]) were 1070 nM and 65.9 mg/kg, respectively.

In the case of `CC(C)N(O)C(=O)NCCSc1nc2cc(Cl)ccc2s1`, the EC50 in assay [1] is 70 nM; in the assay with Mus musculus [2] it was “Not Active”.

For the molecule `CN(O)C(=O)CCSc1nc2cc(Cl)ccc2s1`, the EC50 in assay [1] was determined as 20 nM.

As for `CN(O)C(=O)NCCSc1nc2cccc(Cl)c2s1`, the EC50 in assay [1] is 530 nM; with Mus musculus [2], “Not Active”.

Regarding `CC(C)N(O)C(=O)NCCSc1nc2ccccc2s1`, the EC50 in assay [1] was 130 nM; in the assay on Mus musculus [2], “Not Active”.

For `CN(O)C(=O)NCCSc1nc2cc(Cl)ccc2s1`, the EC50 stood at 20 nM in assay [1] and 23.1 mg/kg with Mus musculus [4].

Turning to `O=C(NO)NCCSc1nc2ccccc2s1`, the EC50 in assay [1] was 5200 nM; in the assay with Mus musculus [2] it was “Not Active”.

In the case of `CN(O)C(=O)NCCSc1nc2ccccc2s1`, the EC50 in assay [1] stood at 90 nM; in the assay with Mus musculus [4] it was 41 mg/kg.

`CN(O)C(=O)NCCSc1nc2cc(C(F)(F)F)ccc2s1`: the results for the EC50 (in assay [1]; in the assay with Mus musculus [2]) were 3200 nM and “Not Active”, respectively.

Take `CCOc1ccc2nc(SCCNC(=O)N(C)O)sc2c1`: the values for the EC50 (in assay [1]; with Mus musculus [2]) were 110 nM and “Not Active”, respectively.

As for `CN(O)C(=O)NCCCSc1nc2ccccc2s1`, the results for the EC50 (in assay [1]; in the assay with Mus musculus [4]) were 45 nM and 23 mg/kg, respectively.

On to `NC1=NN(c2cccc(C(F)(F)F)c2)CC1` [BW-755C], for which the EC50 with Mus musculus [4] turned out to be 8.5 mg/kg.

On to `COc1ccc(-n2nc(CCC(=O)N(C)O)cc2-c2ccc(Cl)cc2)cc1` [TEPOXALIN], for which the EC50 in assay [1] is 70 nM; in the assay on Mus musculus [4], 44.5 mg/kg.

The molecule `CC(c1cc2ccccc2s1)N(O)C(N)=O` (stereo not drawn) [ZILEUTON] showed an EC50 in the assay with Mus musculus [4] of 1.6 mg/kg.
